In ChEMBL document CHEMBL3108674, “6-Alkoxy-5-aryl-3-pyridinecarboxamides, a new series of bioavailable cannabinoid receptor type 1 (CB1) antagonists including peripherally selective compounds” (J Med Chem, 2013):
Activity calls are given as the source filed them. The calls are words filed in the database; no cut-off is given here.

What was measured:
Rattus norvegicus [1] = assay: Reduction of leptin level in high fat diet-fed Sprague-Dawley rat plasma at 30 mg/kg, po qd after 24 days by ELISA; format: functional, organism-based; design: dose 30 mg/kg
Method in brief: (§1)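 Diet-induced obese Sprague-Dawley rats (high responders), single-housed, groups of n = 9 matched for body weight and MRS body fat; drug given as food admix for 24 days alongside pair-fed groups; body weight and food intake measured daily; body fat by MRS; plasma leptin by ELISA; mean ± SEM, ANOVA with Dunnett's test versus vehicle.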

Rattus norvegicus [2] = assay: Reduction in body fat content in high fat diet-fed Sprague-Dawley rat at 30 mg/kg, po qd after 24 days; format: functional, organism-based; design: dose 30 mg/kg; method in brief: as §1
Rattus norvegicus [3] = species: Rattus norvegicus; assay: Reduction in body weight gain in high fat diet-fed Sprague-Dawley rat at […]; format: functional, organism-based
[4] = Ratio of drug level in Sprague-Dawley rat brain to plasma at 30 mg/kg, po qd after 10 days by LC-MS/MS analysis; format: ADME, organism-based; design: dose 30 mg/kg, route oral; details: brain and plasma, read-out: BPR
[5] = Drug uptake in Sprague-Dawley rat brain at 30 mg/kg, po qd after 10 days by LC-MS/MS analysis; format: ADME, organism-based; design: dose 30 mg/kg, route oral; details: read-out: Drug uptake
[6] = Cmax in Sprague-Dawley rat plasma at 30 mg/kg, po qd after 10 days by LC-MS/MS analysis; format: ADME, organism-based; design: dose 30 mg/kg, route oral
Method in brief: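 Male Sprague-Dawley rats (n = 3 per compound) given 30 mg/kg/day as feed admix for 10 days; jugular vein catheter implanted 4 days before sampling; on day 10 switched to drug-free high fat chow, then serial K3EDTA blood samples over 24 h; plasma drug levels by LC-MS.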

Substance-K receptor = biological target: T1, Substance-K receptor (Homo sapiens, UniProt P21452); assay: Antagonist activity at human NK2 receptor
T1 sequence (P21452 whole entry): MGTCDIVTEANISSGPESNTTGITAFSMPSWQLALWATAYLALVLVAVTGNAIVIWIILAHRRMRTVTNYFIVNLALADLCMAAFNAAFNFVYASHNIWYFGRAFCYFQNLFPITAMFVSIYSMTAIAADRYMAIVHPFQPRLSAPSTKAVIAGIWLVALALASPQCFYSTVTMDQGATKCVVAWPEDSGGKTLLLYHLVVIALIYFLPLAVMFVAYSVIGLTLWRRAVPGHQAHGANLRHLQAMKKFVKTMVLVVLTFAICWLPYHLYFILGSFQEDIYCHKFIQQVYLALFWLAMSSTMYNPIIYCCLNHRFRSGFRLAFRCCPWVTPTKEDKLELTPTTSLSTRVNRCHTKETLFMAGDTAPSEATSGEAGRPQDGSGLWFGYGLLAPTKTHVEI

Rattus norvegicus [7] = assay: Maximum unbound fraction in rat at 9 mg/kg, po; format: ADME, organism-based; design: dose 9 mg/kg, route oral; details: in vivo
Plasma [8] = assay: Maximum unbound fraction in rat plasma at 9 mg/kg, po; format: ADME, organism-based; design: dose 9 mg/kg, route oral; details: in vivo
[9] = Plasma protein binding in rat; format: ADME, cell-free; details: read-out: PPB (converted)
[10] = Ratio of drug level in brain to plasma in rat; format: ADME; details: brain and plasma, read-out: BPR
[11] = Oral bioavailability in rat at 9 mg/kg; format: ADME, organism-based; details: in vivo
[12] = Tmax in rat plasma at 9 mg/kg, po; format: ADME, organism-based; design: dose 9 mg/kg, route oral
[13] = Cmax in rat plasma at 9 mg/kg, po; format: ADME, organism-based; design: dose 9 mg/kg, route oral
[14] = Volume of distribution at steady state in rat at 3.3 mg/kg, iv; format: ADME, organism-based; design: dose 3.3 mg/kg, route intravenous; details: in vivo, read-out: Vdss
[15] = Clearance in rat at 3.3 mg/kg, iv; format: ADME, organism-based; design: dose 3.3 mg/kg, route intravenous; details: in vivo
Cannabinoid receptor 1 [16] = biological target: T2, Cannabinoid receptor 1 (Homo sapiens, UniProt P21554); assay: Antagonist activity at human CB1 receptor overexpressed in HEK cells assessed as [35S]GTPgamma binding after 1 hr by liquid scintillation counting analysis; format: functional, cell-based, HEK293
Liver microsome = assay: Clearance in rat liver microsomes at 2 uM by LC-MS/MS analysis; format: ADME
Method in brief: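 Rat liver microsomes at 0.5 mg/mL were incubated with 2 μM compound (final) and an NADPH-regenerating system. Aliquots were taken at 1, 3, 6, 9, 15, 25, 35 and 45 min and quenched in acetonitrile containing internal standard. Depletion was measured by LC-MS/MS. Clmic = −slope × 1000 / protein concentration (mg/mL), not corrected for microsomal protein binding.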

Cannabinoid receptor 2 = Cannabinoid receptor 2 (Homo sapiens, UniProt P34972); assay: Displacement of [3H]CP55940 from human CB2 receptor expressed in CHOK1 cells after 1 hr by liquid scintillation counting analysis; format: cell-based, CHO-K1
Method in brief: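 Membranes from butyrate-treated (5 mM, 24 h) CHO-K1 cells stably expressing human CB2, incubated with 0.3 nM [3H]CP55940 and increasing ligand concentrations, 60 min, 30 °C, pH 7.4 Tris buffer with 0.1% fatty acid-free BSA and 1% DMSO; nonspecific binding with 10 μM CP55940; filtration, scintillation counting; tested in triplicate.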

Cannabinoid receptor 1 [17] = biological target: T2, Cannabinoid receptor 1; assay: Displacement of [3H]CP55940 from human CB1 receptor expressed in CHOK1 cells after 1 hr by liquid scintillation counting analysis; format: cell-based, CHO-K1
Rattus norvegicus [18] = assay: Increase of insulin sensitivity in high fat diet-fed Sprague-Dawley rat assessed as decrease in insulin AUC at 30 mg/kg, po qd administered for 24 days followed by glucose challenge by oral glucose tolerance test; format: functional, organism-based; design: dose 30 mg/kg
Rattus norvegicus [19] = assay: Maximum unbound fraction in rat at 7.9 mg/kg, po; format: ADME, organism-based; design: dose 7.9 mg/kg, route oral; details: in vivo
Plasma [20] = assay: Maximum unbound fraction in rat plasma at 7.9 mg/kg, po; format: ADME, organism-based; design: dose 7.9 mg/kg, route oral; details: in vivo
[21] = Oral bioavailability in rat at 7.9 mg/kg; format: ADME, organism-based; details: in vivo
[22] = Tmax in rat plasma at 7.9 mg/kg, po; format: ADME, organism-based; design: dose 7.9 mg/kg, route oral
[23] = Cmax in rat plasma at 7.9 mg/kg, po; format: ADME, organism-based; design: dose 7.9 mg/kg, route oral
[24] = Volume of distribution at steady state in rat at 1 mg/kg, iv; format: ADME, organism-based; design: dose 1 mg/kg, route intravenous; details: in vivo, read-out: Vdss
[25] = Clearance in rat at 1 mg/kg, iv; format: ADME, organism-based; design: dose 1 mg/kg, route intravenous; details: in vivo
Hepatocyte = assay: Intrinsic clearance in rat hepatocytes at 10 uM by LC-MS/MS analysis; format: ADME, cell-based
Rattus norvegicus [26] = assay: Increase of insulin sensitivity in high fat diet-fed Sprague-Dawley rat assessed as decrease in insulin AUC at 10 mg/kg, po qd administered for 24 days followed by glucose challenge by oral glucose tolerance test; format: functional, organism-based; design: dose 10 mg/kg
Plasma [27] = assay: Maximum unbound fraction in rat plasma at 10 mg/kg, po; format: ADME, organism-based; design: dose 10 mg/kg, route oral; details: in vivo
Method in brief: (§2)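 Single-dose oral PK in rats at 10 mg/kg, measuring peak plasma concentration. The maximum unbound level was given alongside rat plasma protein binding (%).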

Rattus norvegicus [28] = assay: Maximum unbound fraction in rat at 10 mg/kg, po; format: ADME, organism-based; design: dose 10 mg/kg, route oral; details: in vivo; method in brief: as §2
[29] = Oral bioavailability in rat; format: ADME, organism-based; details: in vivo
Method in brief: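 Bioavailability from rat single-dose PK, comparing oral dosing (10, 7.9 or 9 mg/kg, depending on compound) with intravenous dosing.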

[30] = Tmax in po dosed rat plasma; format: ADME, organism-based
Method in brief: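 Single-dose rat PK study: compound given orally at 7.9 or 9 mg/kg, depending on compound. Plasma exposure followed over time, and Tmax (h) taken from the plasma concentration–time profile.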

[31] = Tmax in rat plasma at 10 mg/kg, po; format: ADME, organism-based; design: dose 10 mg/kg, route oral
Method in brief: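 Single oral dose of 10 mg/kg in rats. Plasma concentrations followed over time, and time to peak plasma level (h) read from the profile.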

[32] = Cmax in rat plasma at 10 mg/kg, po; format: ADME, organism-based; design: dose 10 mg/kg, route oral; method in brief: as §2
[33] = Volume of distribution at steady state in iv dosed rat; format: ADME, organism-based; details: in vivo, read-out: Vdss
[34] = Clearance in iv dosed rat; format: ADME, organism-based; details: in vivo

T2 sequence (P21554 whole entry): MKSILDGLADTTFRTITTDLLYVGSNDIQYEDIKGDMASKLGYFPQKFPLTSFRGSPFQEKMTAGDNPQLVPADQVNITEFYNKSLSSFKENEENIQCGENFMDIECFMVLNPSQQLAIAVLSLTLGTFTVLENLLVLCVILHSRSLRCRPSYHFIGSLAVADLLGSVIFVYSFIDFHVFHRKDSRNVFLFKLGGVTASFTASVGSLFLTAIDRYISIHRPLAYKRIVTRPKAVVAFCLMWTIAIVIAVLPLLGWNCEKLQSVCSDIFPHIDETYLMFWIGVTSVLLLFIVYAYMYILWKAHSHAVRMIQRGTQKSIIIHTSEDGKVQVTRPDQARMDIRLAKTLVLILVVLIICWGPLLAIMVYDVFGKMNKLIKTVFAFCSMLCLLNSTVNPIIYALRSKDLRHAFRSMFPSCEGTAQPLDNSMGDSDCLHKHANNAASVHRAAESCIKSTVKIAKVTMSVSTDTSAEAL
Sequence of Cannabinoid receptor 2 (P34972 whole entry): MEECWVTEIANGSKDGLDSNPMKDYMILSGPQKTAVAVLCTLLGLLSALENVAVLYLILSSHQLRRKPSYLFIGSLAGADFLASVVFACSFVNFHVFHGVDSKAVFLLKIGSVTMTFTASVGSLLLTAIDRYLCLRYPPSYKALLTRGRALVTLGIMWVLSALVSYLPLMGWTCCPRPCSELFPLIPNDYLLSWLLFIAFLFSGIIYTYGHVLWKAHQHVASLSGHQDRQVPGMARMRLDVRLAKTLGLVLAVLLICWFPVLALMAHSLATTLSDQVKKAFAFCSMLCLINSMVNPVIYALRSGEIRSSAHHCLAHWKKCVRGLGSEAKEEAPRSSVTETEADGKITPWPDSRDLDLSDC

SMILES: COCCOc1ncc(C(=O)N[C@@H]2CCCC[C@H]2O)cc1-c1ccc(Cl)cc1
- Activity (Rattus norvegicus [1]): inactive
- Activity (Rattus norvegicus [2]): inactive
- Activity (Rattus norvegicus [3]): inactive
- Kp at 240 h [4]: 0.13
- concentration at 240 h [5]: 130 ng/g
- Cmax [6]: 1000 ng/mL
- IC50 (Substance-K receptor): 46000 nM
- fCmax (Rattus norvegicus [7]): 156 nM
- Cp(f)max (Plasma [8]): 63 ng/mL
- fraction unbound [9]: 0.039
- Kp [10]: 0.1
- bioavailability [11]: 84%
- Tmax [12]: 0.5 h
- Cmax [13]: 1620 ng/mL
- Vd [14]: 0.7 L/kg
- clearance [15]: 18.6 mL/min/kg
- EC50 (Cannabinoid receptor 1 [16]): 11.6 nM
- CLH (Liver microsome): 98 µL/min/mg
- Ki (Cannabinoid receptor 2): > 10000 nM
- Ki (Cannabinoid receptor 1 [17]): 5.1 nM

SMILES: O=C(N[C@@H]1CCCC[C@H]1O)c1cnc(OCC2CC2)c(-c2ccc(Cl)cc2)c1
- Activity (Rattus norvegicus [18]): Active
- Activity (Rattus norvegicus [1]): Active
- Activity (Rattus norvegicus [2]): Active
- Activity (Rattus norvegicus [3]): Active
- Kp at 240 h [4]: 1.3
- concentration at 240 h [5]: 1400 ng/g
- Cmax [6]: 1020 ng/mL
- fCmax (Rattus norvegicus [19]): < 28 nM
- Cp(f)max (Plasma [20]): < 11 ng/mL
- fraction unbound [9]: < 0.016
- Kp [10]: 0.7
- bioavailability [21]: 23%
- Tmax [22]: 1.9 h
- Cmax [23]: 729 ng/mL
- Vd [24]: 1.8 L/kg
- clearance [25]: 7.4 mL/min/kg
- EC50 (Cannabinoid receptor 1 [16]): 3.9 nM
- CLH (Hepatocyte): 3.3 µL/min
- CLH (Liver microsome): 64 µL/min/mg
- Ki (Cannabinoid receptor 2): > 7000 nM

SMILES: Cc1c(C(=O)NN2CCCCC2)nn(-c2ccc(Cl)cc2Cl)c1-c1ccc(Cl)cc1 [RIMONABANT]
- Activity (Rattus norvegicus [26]): Active
- Cp(f)max (Plasma [27]): 0.83 ng/mL
- fraction unbound [9]: 0.003
- fCmax (Rattus norvegicus [28]): 1.8 nM
- Kp [10]: 3
- bioavailability [29]: 12%
- Tmax [30]: 1 h
- Tmax [31]: 1.5 h
- Cmax [32]: 244 ng/mL
- Vd [33]: 11.5 L/kg
- clearance [34]: 17 mL/min/kg
